From PubChem BioAssay AID720543 (The Scripps Research Institute Molecular Screening Center, 2013)
Among all 370,000 compounds or so, about 2,000 (0.54%) were called active. The full list was thinned out, with actives kept by preference. A number with no mark means an inactive call.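 How the source made its calls: active means inhibition exceeding the mean over every tested compound plus 3 SD (cut at about 30% in these data); inactive means the rest.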

These compounds were tested against (Lyso)-N-acylphosphatidylethanolamine lipase (Mus musculus) (UniProt Q8VD66) (assay: ABHD4 inhibitors, primary screen, biochemical, fluorescence polarization, mouse (AID 720543;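 further: 0% = plate median of compound wells and 100% = S159A mutant with DMSO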)). Details: purified mABHD4, FP-Rh probe fluorescence polarization; at 8.92 µM; stronger effect = higher value.
(Lyso)-N-acylphosphatidylethanolamine lipase (Mus musculus), sequence (Q8VD66 whole entry, looked up): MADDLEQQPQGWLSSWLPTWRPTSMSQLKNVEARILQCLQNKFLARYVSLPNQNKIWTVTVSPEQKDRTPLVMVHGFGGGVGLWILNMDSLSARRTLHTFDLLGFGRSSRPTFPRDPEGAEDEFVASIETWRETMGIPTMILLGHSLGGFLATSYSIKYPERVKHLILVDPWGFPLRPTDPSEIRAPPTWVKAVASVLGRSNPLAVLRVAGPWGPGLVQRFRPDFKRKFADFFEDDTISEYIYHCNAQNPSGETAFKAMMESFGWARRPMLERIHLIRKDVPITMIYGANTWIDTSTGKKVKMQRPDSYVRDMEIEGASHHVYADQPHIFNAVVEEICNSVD
How it was run: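 System: mouse ABHD4 enzyme, wild type / Medium: HEPES pH 7.0, NaCl, Pluronic buffer / Reagent: FP-Rh activity-based fluorescent probe / Control set: S159A mutant high control, sample median low control / Detection: fluorescence polarization with parallel and perpendicular emission, 525/598 nm / Schedule: 45 min + 60 min at 25 °C / Compound dosing: 8.92 µM, single dose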

| SMILES | inhibition |
| --- | --- |
| COc1ccc(NC(=O)N2CCC3(CC2)OCCO3)c(OC)c1 | 2.18% |
| CO[C@H]([C@H](C)/C=C/N(C)C=O)[C@@H](C)C(=O)CC[C@H](C)[C@H](O)[C@H](C)[C@H]1OC(=O)/C=C/C(C)=C/[C@H](O)[C@H](OC)C[C@@H]2C=CC[C@@H](C[C@H](OC)[C@@]3(CO3)[C@@H](OC)C[C@@H](OC)[C@@H]1C)O2 | -6.78% |
| c1ccc(C2NCc3ccccc3-n3cccc32)cc1 (stereo not given) | 6.15% |
| Clc1ccc([C@@H]2CC3CCC2N3)cn1 (stereo not given in full) | 7.57% |
| CCOc1ccc(-c2cc(C)[n+](CCN(CC)CC)c(-c3ccc(OCC)cc3)c2)cc1 | 5.92% |
| CC12CN3CC(C)(CN(C1)C3c1cccs1)C2 (stereo not given) | 2.23% |
| O=c1c2ccccc2[nH]c(=S)n1-c1cccc(Cl)c1 | 6.67% |
| CCOc1cccc(=NC2CCCCC2)c2c(C)[nH]c(C)c12 | 34.4% (active) |
| C/C=C/CC1(CC)C(=O)NC(=S)NC1=O | 5.1% |
| COc1cc(-n2c(=S)[nH]c3ccc(C)cc3c2=O)c(Cl)cc1Cl | 36.9% (active) |
